In series [1] the test system is HUVEC. Nature of the series: Cellular uptake of FITC-labeled peptides by flow cytometry, HUVEC. It counts as cell-based, human. The conditions noted are these: 5 × 10^−6 mol/L, 4 h. Summed up: (§1)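 Cells grown in DMEM with 10% FBS at 37 °C, 5% CO₂. Seeded at 8 × 10⁴ cells/well and incubated overnight. FITC-labeled peptides (N-terminal Cys–maleimide-FITC) added at a final 5 × 10⁻⁶ mol/L for 4 h. Cells then trypsinized, centrifuged, resuspended in PBS and analysed by flow cytometry. Fluorescence signal compared between labeled peptides.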
A general note: Flow cytometry measures light scatter and fluorescence of single cells or particles in a stream.

Series [2] deals with A549 cells. Nature of the series: Cellular uptake of FITC-labeled peptides by flow cytometry, A549. It counts as cell-based, human. The conditions noted are these: 5 × 10^−6 mol/L, 4 h. The procedure, abridged: as §1
Series [3] concerns C6 cells. Nature of the series: Cellular uptake of FITC-labeled peptides by flow cytometry, C6. The conditions noted are these: 5 × 10^−6 mol/L, 4 h. In kind it is cell-based, rat. Summed up: as §1
Series [4] concerns U87 cells. Nature of the series: Cellular uptake of FITC-labeled peptides by flow cytometry, U87. In kind it is cell-based, human. The conditions noted are these: 5 × 10^−6 mol/L, 4 h. Summed up:
as §1

For series [5], the system named is A549 cells. Nature of the series: MTT cytotoxicity assay. In kind it is cell-based, human. The conditions noted are these: read-out: IC50 (in vitro cytotoxicity). The procedure, abridged:
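A549 cells seeded at 5 × 10³/well in DMEM with 10% FBS and antibiotics, preincubated 24 h at 37 °C, 5% CO₂. Test drug in PBS added at various concentrations for 48 h; untreated controls received fresh medium. MTT (5 mg/mL stock) added for 4 h, formazan dissolved in DMSO, absorbance read at 490 nm. Triplicate measurements.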

Counter-ions that a name gives are not always drawn. Like-named read-outs stand apart in the source and are kept apart here.

With FITC-D(CRGERPPR), in series [1], the “mean fluorescent intensity, times higher than that of FITC-CRGERPPR” value (“mean fluorescent intensity … of FITC-CRGERPPR” below) was approximately 13.1 times and the “mean fluorescent intensity, times higher than that of FITC-D(CRPPREGR)” value is reported as 5.7 times. For the same compound, in series [2], the “FITC-positive ratio, times higher than that of FITC-CRGERPPR” value is on record as 1.6 times and the “FITC-positive ratio, times higher than that of FITC-D(CRPPREGR)” value was 1.3 times. Further, in series [3], the “mean fluorescent intensity, times higher than FITC-D(CRPPREGR)” value came to 2.9 times and the “mean fluorescent intensity … of FITC-CRGERPPR” value turned out to be 5.4 times. Moreover, in series [4], the “mean fluorescent intensity, times higher than FITC-D(CRPPREGR)” value turned out to be 3.5 times and the “mean fluorescent intensity … of FITC-CRGERPPR” value is given as 3.3 times.

As to `N.N.O=C([O-])C1(C(=O)[O-])CCC1.[Pt+2]` [carboplatin], in series [5] (A549 cells, MTT assay, 48 h treatment, triplicate), the IC50 was determined as 138 µM.

Take `Nc1ccn([C@@H]2O[C@H](CO)[C@@H](O)C2(F)F)c(=O)n1` [gemcitabine, Gemcitabine hydrochloride]: the IC50 in series [5] (Homo sapiens, A549, 48 h) came to 4.83 µM.

One may read the IC50 as the concentration at which inhibition is half-maximal.

Values taken from PMC6146380 (Acta Pharmaceutica Sinica. B, 2018).
